Results as given in article PMC12257511 (Journal of the American Chemical Society, 2025).
Where a SMILES comes first, the peptide text is derived from it. Bridges are numbered along the chain shown (N, C = ends).

Key:
αSyn [1] = target: T1, αSyn (Homo sapiens, UniProt P37840); assay: Phase separation assay of αSyn with peptides; assay type: biochemical
How it was run: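 αSyn monomer dissolved in 10 mM NaOH to neutral pH, filtered, stored at −80 °C as a 400 μM stock. Mixed with 10% PEG in buffer pH 7.5 (DIC series: 20 mM sodium phosphate) and test compound from DMSO stock, 1% DMSO final. αSyn 100 μM unless stated (20–200 μM range); peptide 10–1,000 μM. Incubated 30 min at 4 °C. DIC at room temperature; turbidity at 600 nm, 1 mm cell, Peltier-controlled.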

[2] = Self-assembly and solubility of the peptide itself; assay type: physicochemical; settings: microscopy and turbidity measurements, absence of αSyn
How it was run: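 Test compound alone, without αSyn, added from DMSO stock to 10% PEG buffer at 1% DMSO final, over a range of concentrations. Incubated 30 min at 4 °C. Turbidity read at 600 nm in a 1 mm cell; supernatant fluorescence also measured.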

αSyn1–103 = assay: Phase separation assay with C-terminally truncated αSyn; assay type: biochemical, human; settings: 400 μM peptide, DIC images
αSyn [3] = target: T1, αSyn; assay: ThT/ANS fluorescence assay of spontaneous αSyn aggregation; assay type: biochemical
How it was run: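 αSyn monomer diluted in 10× PBS with 20 μM ThT and 50 μM ANS (from 1 mM stock) and test compound at 0.1–10 mol equiv, prepared on ice. Plate held at 37 °C, cycling 3 min shaking/27 min quiescence. Bottom read: ThT ex 440 nm, ANS ex 380 nm, em 480 nm; three repeats per sample. […].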

C[C@@H](O)[C@H](NC(=O)[C@H](CCCNC(=N)N)NC(=O)[C@H](Cc1c[nH]c2ccccc12)NC(=O)[C@H](Cc1c[nH]c2ccccc12)NC(=O)[C@H](CCCNC(=N)N)NC(=O)[C@@H]1CCCN1C(=O)[C@H](CCCCN)NC(=O)[C@@H]1CSCC(=O)N[C@@H](Cc2ccc(O)cc2)C(=O)N[C@@H](CCC(N)=O)C(=O)N[C@@H](CCCNC(=N)N)C(=O)N[C@@H](Cc2c[nH]c3ccccc23)C(=O)N1)C(=O)N[C@@H](CS)C(=O)N[C@@H](Cc1ccc(O)cc1)C(=O)N[C@@H](Cc1c[nH]c2ccccc12)C(=O)N[C@@H](CS)C(=O)NCC(=O)N[C@@H](CCCCN)C(=O)N[C@@H](CCCCN)C(=O)N[C@@H](CCCCN)C(N)=O [FL2] ({CH2CO}-YQRWCKPRWWRTCYWCGKKK-NH2; thioether N-5)
Temperature-dependent turbidity of the condensates (αSyn [1]; PBS buffer, 400 μM FL2 or 1 mM FD1): dissociated to a dispersed monomeric state as the temperature increased | Concentration dependence of droplet formation (αSyn [1]; peptide 10–1,000 μM, 100 μM αSyn, 30 min at 4 °C, turbidity at 600 nm and fluorescence of the dilute phase): concentration-dependent increase in droplet formation | Self-assembly of the peptide itself [2]: tends to undergo self-assembly and/or LLPS at high concentrations | LLPS efficiency with αSyn1–103 (class label in DIC image) (αSyn1–103): formed aggregates rather than liquid droplets | ANS fluorescence in the droplets (αSyn [3]; 400 μM FL2, 3 h incubation at 37 °C, fluorescence images): increase in ANS fluorescence intensity in the droplets | Effect on spontaneous αSyn fibril formation, condition ii (αSyn [3]; 10% PEG in PBS, 0.1 to 10 mol equiv peptide, ThT, 37 °C, three repeats): a reduction in both ThT fluorescence intensity and lag time | Maximum ThT and ANS intensity at high peptide concentrations (αSyn [3]; conditions ii and iii): decrease of magnitude of ThT signal and increase of ANS intensity | Effect on spontaneous αSyn fibril formation, condition i (αSyn [3]; no PEG, PBS buffer, 0.1 to 10 mol equiv peptide, ThT, 37 °C, three repeats): no acceleration of the fibril formation of αSyn but rather expanded the lag time
